Activity calls are given as the source filed them. The calls are words filed in the database; no cut-off is given here.
How the values were obtained:
[1] = Induction of disruption of r(CCUG)12-MBNL1 complex (unknown origin) incubated for 15 mins by TR-FRET assay; design: species or system Homo sapiens
Method in brief: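 Biotinylated r(CCUG)12 was folded at 60 °C for 5 min in 20 mM HEPES pH 7.5, 110 mM KCl, 10 mM NaCl. It was then brought to assay buffer (plus 2 mM MgCl2, 2 mM CaCl2, 5 mM DTT, 0.1% BSA, 0.5% Tween-20) and preincubated 15 min with MBNL1-His6 (final 80 nM RNA, 60 nM protein). Compound was added for 15 min, then streptavidin-XL665 (40 nM) and anti-His6-Tb (0.44 ng/μL) for 30 min at room temperature. TR-FRET 545/665 ratios were read; IC50 was taken from dose-response fits.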

Homo sapiens [2] = species: Homo sapiens; test: Inhibition of r(CCUG)12-MBNL1 complex formation (unknown origin) assessed as rescue of IR exon 11 splicing defect at 5 uM by RT-PCR analysis; design: scale not given: the % may be the effect or the level left
Method in brief: (§1)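 DM2 patient fibroblasts were treated at ~40% confluency for 48 h. About 1 μg of total RNA was reverse transcribed, and IR exon 11 was PCR-amplified for 35 cycles (95 °C/58 °C/72 °C). Products were resolved on 2% agarose stained with ethidium bromide and quantified by densitometry. Percent rescue was calculated as (DM2 untreated − treated exclusion)/(DM2 untreated − WT exclusion) × 100.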

Fibroblast [3] = test: Cytotoxicity against DM2 patient derived fibroblast assessed as cell viability at 5 uM incubated for 48 hrs by Cell Titre-Glo assay; assay type: cell-based; conditions: human
Method in brief: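 DM2 patient-derived fibroblasts were grown in high-glucose DMEM with 20% FBS at 37 °C, 5% CO2. After 48 h of compound treatment, viability was read as CellTiter-Glo luminescence after 10 min at room temperature (n = 6 replicates, one independent experiment).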

Homo sapiens [4] = species: Homo sapiens; test: Inhibition of r(CCUG)12-MBNL1 complex formation (unknown origin) assessed as rescue of IR exon 11 splicing defect at 1 uM by RT-PCR analysis; design: scale not given: the % may be the effect or the level left; method in brief: as §1
[5] = Binding affinity to r(CCUG)12 (unknown origin) assessed as apparent dissociation constant incubated for 30 mins by microscale thermophoresis; design: species or system Homo sapiens; conditions: read-out: Kd(app)
Method in brief: (§2)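 Microscale thermophoresis with Cy5-labeled RNA (5 nM) folded in 8 mM Na2HPO4 pH 7.0, 185 mM NaCl, 1 mM EDTA at 60 °C for 5 min, then slowly cooled. The RNA was added to 1:1 serial compound dilutions in the same buffer, giving 0.05% Tween-20 final, and held 30 min at room temperature. Kd was fit to a quadratic binding equation; values are the mean of two independent experiments.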

[6] = Binding affinity to Base-paired RNA (unknown origin) assessed as dissociation constant incubated for 30 mins by microscale thermophoresis; design: species or system Homo sapiens; method in brief: as §2
Fibroblast [7] = test: Inhibition of r(CCUG)12-MBNL1 complex formation in DM2-patient derived fibroblast assessed as reduction in complex in nuclear foci per cell at 5 uM by immunofluorescence imaging analysis; assay type: tissue-based; conditions: Homo sapiens
Fibroblast [8] = test: Effect on MAP4K4 exon 22a splicing in DM2-patient derived fibroblast; assay type: tissue-based; conditions: Homo sapiens
Fibroblast [9] = test: Reduction in CNBP intron 1 level in DM2 patient derived fibroblast at 5 uM by RT-qPCR analysis; assay type: functional, tissue-based; conditions: Homo sapiens
Method in brief: (§3)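 DM2 patient fibroblasts (DMEM, 20% FBS) were treated at 40% confluency for 48 h. Total RNA was then extracted and transcript levels were measured by RT-qPCR, normalized to GAPDH (n = 6 replicates per concentration, 2 independent experiments).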

Fibroblast [10] = test: Reduction in CNBP intron 1 level in DM2 patient derived fibroblast at 1 uM by RT-qPCR analysis; assay type: functional, tissue-based; conditions: Homo sapiens; method in brief: as §3
Fibroblast [11] = test: Effect on CNBP mature mRNA level in DM2 patient derived fibroblast at 0.2 to 5 uM by RT-qPCR analysis; assay type: functional, tissue-based; conditions: Homo sapiens, dose 0.2-5 µM; method in brief: as §3
Fibroblast [12] = test: Effect on CNBP mature mRNA level in wild type human fibroblast at 0.2 to 5 uM by RT-qPCR analysis; assay type: functional, tissue-based; conditions: dose 0.2-5 µM
Method in brief: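 Wild-type GM07492 fibroblasts were grown in MEM with 10% FBS. They were treated at 40% confluency for 48 h, and total RNA was extracted. Transcript level was measured by RT-qPCR normalized to GAPDH (n = 6 per concentration, 2 independent experiments).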

Fibroblast [13] = test: Effect on IR exon 11 exclusion in wild type human fibroblast at 0.2 to 5 uM by RT-qPCR analysis; assay type: functional, tissue-based; conditions: dose 0.2-5 µM

IC50 [1]: 2000 nM | Activity (Homo sapiens [2]): 30% | Activity (Homo sapiens [4]): 33% | Kd [5]: 192 nM | Kd [6]: > 20000 nM
SMILES: Cc1ccc2nc(Nc3ccc4nc(C)sc4c3)nc(NCCCO)c2c1
Activity (Fibroblast [3]): Non-Toxic | inhibition (Fibroblast [7]): 30% | Activity (Fibroblast [8]): inactive | Activity (Fibroblast [9]): Active | Activity (Fibroblast [10]): Active | Activity (Fibroblast [11]): inactive | Activity (Fibroblast [12]): inactive | Activity (Fibroblast [13]): inactive
